High-throughput results from PubChem.
CHRM5 agonist = CHRM5 agonism in calcium assay | CHO-K1 hM5 cells, Fluo-8 calcium fluorescence; 0% DMSO wells, 100% maximal acetylcholine response | activation, % at 3 µM | 360,000 compounds, 0.19% hits;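 active means activation above the run's mean over test compounds plus 3 SD, cut at about 23% in these data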;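 further: signal is peak over basal fluorescence ratio across the kinetic read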
CHRM5 antagonist = CHRM5 antagonism in calcium assay; 360,000 compounds, 0.59% hits; CHO-hM5 cells, Fluo-8 calcium fluorescence, ACh EC80; P08912; inhibition, % at 3 µM;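 active means inhibition above a per-plate cutoff, the mean of that plate's test compounds plus 3 SD, cut at about 27% in these data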;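 further: 0% = acetylcholine EC80 with DMSO and 100% = DMSO without agonist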
M4 ag = agonists of human muscarinic M4 receptor (CHRM4) | P08173 | CHO-K1 hM4/Gqi5, Fluo-8 calcium fluorescence; vehicle 0%, full acetylcholine response 100% | activation, % at 3 µM | 360,000 compounds, 0.14% hits | AID 624127;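 active means activation above the run mean over all test wells plus 3 SD, cut at about 32% in these data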;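 further: peak over basal fluorescence ratio per well then scaled between controls; 0% = DMSO wells and 100% = acetylcholine at EC100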
Target sequence (P08173 whole entry, looked up): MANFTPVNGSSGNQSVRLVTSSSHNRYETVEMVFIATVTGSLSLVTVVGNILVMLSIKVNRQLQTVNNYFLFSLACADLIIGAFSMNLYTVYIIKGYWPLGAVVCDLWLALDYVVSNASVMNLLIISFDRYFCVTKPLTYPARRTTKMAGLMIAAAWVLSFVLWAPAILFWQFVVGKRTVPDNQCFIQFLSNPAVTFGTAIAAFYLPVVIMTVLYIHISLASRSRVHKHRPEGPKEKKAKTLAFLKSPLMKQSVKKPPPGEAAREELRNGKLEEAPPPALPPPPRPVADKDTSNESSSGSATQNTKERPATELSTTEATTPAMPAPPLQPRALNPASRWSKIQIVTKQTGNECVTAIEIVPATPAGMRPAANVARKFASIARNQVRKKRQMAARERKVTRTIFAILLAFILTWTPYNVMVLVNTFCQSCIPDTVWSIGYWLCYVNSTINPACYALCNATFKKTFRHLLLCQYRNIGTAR
CHRM4 antagonist = blocks acetylcholine activation of human M4 receptor. P08173. CHO-hM4 cells, ACh EC80, Fluo-8 calcium fluorescence. inhibition, % at 3 µM. 360,000 compounds, 0.73% hits;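 active means inhibition above its plate's cutoff, the mean inhibition of sample wells plus 3 SD, cut at about 27% in these data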;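 further: 0% = acetylcholine EC80 with DMSO and 100% = DMSO without agonist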
CHRM5 PAM = positive allosteric modulators of human muscarinic M5 receptor; P08912; CHO-K1 hM5, Fluo-8 calcium, ACh EC20 PAM; 0% = ACh EC20, 100% = ACh EC100; activation, % at 3 µM; 360,000 compounds, 0.3% hits; AID 624038;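 active means activation above the run cutoff, the mean activation of all test compounds plus 3 SD, cut at about 18% in these data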
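Test system: CHO-K1 hM5 cells / Doses: single-point, 3 µM nominal / Times: Post-acetylcholine fluorescence recording 140 s / Technique: Fluo-8 calcium fluorescence / Measure: Max/basal fluorescence ratio as % of EC20–EC100 ACh window / Benchmarks: low control EC20 acetylcholine (0%), high control EC100 acetylcholine (100%) / Replicates: one well per compound, no replicates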
CHRM4 PAM = potentiates acetylcholine response at human M4 receptor. CHO-K1 hM4/Gqi5, Fluo-8 calcium fluorescence, ACh EC20; 0% = ACh EC20, 100% = maximal ACh. activation, % at 3 µM. P08173. 360,000 compounds, 0.4% hits. AID 624126;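 active means activation above its plate's cutoff, the mean activation of sample wells plus 3 SD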
* hit, by the source's call. Only some compounds are listed: those with a hit (about 1.8% of all), similar ones and a draw of the others.

SMILES | CHRM5 agonist | CHRM5 antagonist | M4 ag | CHRM4 antagonist | CHRM5 PAM | CHRM4 PAM
c1ccc(Nc2ncnc3sc4c(c23)CCC4)cc1 | 0.4 | -14.5 | -3.1 | 0.4 | 5.0 | 20.5
CC(C)CNc1ncnc2c1ncn2[C@H]1CN(Cc2ccc(F)cc2)C[C@@H](CO)O1 | 0.1 | -5.6 | 5.1 | -25.7 | -3.1 | 2.0
COc1cc(/C=C(\C#N)c2nc3ccccc3o2)ccc1O | 53.0* | 46.3* | 29.9 | 19.8 | -24.2 | -22.6
CCN(CC)c1ccc(S(=O)(=O)N2CCOCC2)cc1NC(=O)COC(=O)/C=C/c1ccccc1 | -3.2 | 19.9 | 19.1 | 10.1 | -37.1 | -12.8
CN1C2CCC1CC(OC(c1ccccc1)c1ccccc1)C2 (centres undefined) | -17.8 | 99.1* | 2.3 | 99.1* | -33.4 | -44.1
COc1cc(NC(=O)COc2ccc(-n3ccnc3)cc2)cc(OC)c1 | 2.7 | 11.1 | 6.9 | 7.5 | -9.7 | -8.8
COc1ccc(-c2sc3cc4c(cc3c2C#Cc2ccc(N)cc2)OCO4)cc1 | 26.5* | 3.3 | 1.6 | 4.7 | 9.5 | 18.7
CCC(O)(CCN1CCCCC1)c1ccccc1 (centres undefined) | -9.9 | 22.7 | 0.0 | 33.0* | -23.3 | -13.1
O=C(CNS(=O)(=O)c1cccs1)N1CCN(c2ccccc2F)CC1 | -0.6 | -14.8 | 5.8 | -36.0 | 7.4 | 17.2*
Cc1nc(C)c(-c2ccc(SCC(=O)Nc3ccc(C)c(Cl)c3)nn2)s1 | -2.4 | 1.2 | 4.0 | 8.8 | -0.6 | 0.3
COc1ccc(-c2sc(Nc3ccccc3)n[n+]2-c2ccc(F)cc2)cc1Br | -4.9 | 14.2 | 1.4 | 9.5 | -5.1 | 13.9
CCCCn1c(N)c(N(CCOC)C(=O)C2CCN(S(=O)(=O)c3ccc(C)cc3)CC2)c(=O)[nH]c1=O | -4.6 | 0.6 | 0.1 | -10.4 | 3.8 | 7.2
CCOC(=O)[C@H]1[C@H]2COc3ccc(OC)cc3[C@@H]2N2C(=O)CN(Cc3ccc(F)cc3)C(=O)[C@@]12C | -11.1 | 10.4 | 6.4 | 41.8* | -11.0 | -16.0
Cc1occc1C(=O)N/N=C/C=C/c1ccc(N(C)C)cc1 | -4.5 | 12.6 | 0.6 | -3.2 | -0.9 | 2.4
CCOc1ccccc1N(CC(=O)NCC1CCCO1)C(=O)CCC(=O)Nc1ccccn1 (centres undefined) | -1.8 | 41.7* | 0.8 | -1.3 | 1.2 | 11.7
C#CCOCCOCCOCCNc1nc(N2CCOCC2)nc(N2CCN(C(=O)Cn3cc(CC(C)O)nn3)CC2)n1 (centres undefined) | 3.5 | 17.6 | 1.1 | -1.8 | -3.9 | -3.4
COc1cc2cc(C(c3nnnn3C3CCCCC3)N(C)C3CCCCC3)c(=O)[nH]c2cc1OC (centres undefined) | -0.3 | -2.1 | -1.5 | 29.6* | -6.4 | -11.6
Cc1cc(C(=O)N2CCCC2(C)C(=O)NCC(C)C)nn1C(C)(C)C (centres undefined) | 0.8 | 0.8 | 0.3 | -7.0 | -0.6 | -0.2
COc1ccc2c(CN(C)Cc3ccccc3)cc(=O)oc2c1 | -0.3 | -1.3 | 0.5 | -6.9 | -0.1 | -2.3
CC(C)Nc1ccc(C(CC(N)=O)NC(=O)c2ccc(Br)cc2)cc1[N+](=O)[O-] (centres undefined) | 1.0 | -5.5 | 0.2 | -4.7 | 19.9* | 2.6
O=C(Nc1ccc(Cl)c(Cl)c1)Nc1ccccc1NS(=O)(=O)c1cccs1 | 4.5 | 30.1* | 13.1 | 5.7 | -19.1 | -9.4
Cn1nc(C(=O)OCC(=O)c2ccc(Cl)cc2)c2ccccc2c1=O | 0.1 | 4.5 | 3.1 | -5.7 | 4.6 | 16.0*
Nc1cc(=O)[nH]c2ncnn12 | 3.3 | -12.6 | 0.0 | -4.6 | 3.0 | 2.1
CCN(CC)CCN1C(=O)c2ccccc2NC1c1ccc(F)cc1 (centres undefined) | -7.7 | -8.0 | 0.4 | 2.5 | 3.0 | -6.8
CC1CCCN(S(=O)(=O)c2ccc(Cl)s2)C1 (centres undefined) | -4.7 | 5.5 | -0.9 | -22.3 | 19.1* | 1.2
SMILES | CHRM5 agonist | CHRM5 antagonist | M4 ag | CHRM4 antagonist | CHRM5 PAM | CHRM4 PAM
C[C@H](CO)N1C[C@H](C)[C@@H](CN(C)C(=O)Nc2ccccc2)Oc2c(NC(=O)Nc3ccc4c(c3)OCO4)cccc2C1=O | 0.5 | 9.2 | 5.7 | -7.6 | -13.2 | 4.4
COc1ccc(-c2coc3c(C(=O)NCc4ccc(OC)c(OC)c4)cccc23)c(C)c1 | 6.0 | 36.2* | 15.8 | 37.3* | -14.7 | -9.8
CCCCCCCn1c2c(c(=N)c3ccccc31)CCC2 | -15.6 | 27.3* | 2.5 | 4.5 | -8.9 | -7.8
O=C1CCCN1CCCNc1nc(NCc2ccccc2)nc2ccsc12 | 84.9* | 90.3* | 144.6* | 95.8* | -21.9 | -14.9
O=C(Nc1ccc(Cl)cc1)Nc1nnc(CSc2ccc(Cl)cc2)s1 | 0.1 | -5.9 | 2.0 | 5.7 | -0.3 | -4.0
CN1CCC(=C2c3ccccc3CCc3sccc32)CC1 | 0.2 | 98.8* | 5.0 | 99.2* | -18.2 | -17.4
CN1CCCC(CN2c3ccccc3Sc3ccccc32)C1 (centres undefined) | 0.6 | 98.8* | 10.0 | 86.5* | -19.3 | -17.7
Nc1ccc(-c2c3ccc(=O)cc-3oc3cc(O)ccc23)c(C(=O)O)c1 | 270.2* | 41.5* | 425.7* | 25.8 | -44.1 | -20.2
O=C(Nc1ccc(F)cc1)Nc1cccnc1Cl | 2.7 | 1.4 | 3.5 | 32.3* | -6.6 | -16.6
CCOC(=O)c1ccc(NC(=S)NCc2ccc(F)cc2)cc1 | 10.3 | 19.1 | 20.4 | 10.1 | -26.0 | -18.1
O=C(Nc1c(Cl)cccc1Cl)Oc1cccc2cccnc12 | -3.4 | -4.2 | 1.9 | -4.0 | 1.4 | 3.3
CC(C)c1ccc(S(=O)(=O)Nc2ccc(SC(F)F)cc2)cc1 | -4.8 | 0.5 | 6.3 | 28.1* | -13.8 | -14.1
COc1ccc(Nc2sc(C(=O)c3ccc(Cl)cc3)c(N)c2C(=O)Nc2ccccc2OC)cc1 | 38.6* | 22.1 | 73.6* | 49.8* | -2.6 | -27.6
CC(C)CCNC(=O)NC(=O)COc1ncnc2sccc12 | 6.8 | -16.3 | 0.1 | -1.5 | 12.6 | 15.0
CCc1nnc(NC(=O)CN2C(=O)NC3(CCCC3)C2=O)s1 | 1.5 | 11.8 | -0.5 | 8.5 | -4.2 | -1.8
CC(C)(C)c1ccc(NC(=O)Nc2ccc(F)cc2)cc1 | 1.8 | 78.7* | 31.3 | 51.5* | -16.2 | -20.4
CN(C)CCC(=O)C(Cc1ccccc1)c1ccccc1 (centres undefined) | -18.4 | 4.6 | 3.7 | 35.0* | -19.0 | -14.9
Cc1ccn2c(NC(=O)c3ccccc3)c(-c3cccs3)nc2c1 | 4.2 | 1.9 | 16.8 | 4.9 | -9.6 | -3.9
